≈ marks a conversion by molar mass, not a printed value. Calls of active or inactive are those of the source. The rule behind the calls is not given here.
Columns and labels:
Urease = Urease (Canavalia ensiformis, UniProt P07374); assay: Inhibition of Jack bean urease using urea as substrate assessed as production of ammonia after 15 mins
In short: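 Jack bean urease in buffer (100 mM urea, 0.01 M K2HPO4, 1 mM EDTA, 0.01 M LiCl, pH 8.2) incubated with compound 15 min at room temperature. Ammonia read by indophenol method (phenol/nitroprusside plus NaOH/NaOCl), absorbance 625 nm after 20 min. % inhibition = 100 − (OD test/OD control)×100. IC50 from serial concentrations (250 to 0.114 µg/mL), triplicate; thiourea standard.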

[1] = biological target: Urease (Canavalia ensiformis) (UniProt P07374); assay: Inhibition of Jack bean urease using urea as substrate assessed as production of ammonia at 100 ug/ml after 15 mins
Sequence of Urease (Canavalia ensiformis) (P07374 whole entry, looked up): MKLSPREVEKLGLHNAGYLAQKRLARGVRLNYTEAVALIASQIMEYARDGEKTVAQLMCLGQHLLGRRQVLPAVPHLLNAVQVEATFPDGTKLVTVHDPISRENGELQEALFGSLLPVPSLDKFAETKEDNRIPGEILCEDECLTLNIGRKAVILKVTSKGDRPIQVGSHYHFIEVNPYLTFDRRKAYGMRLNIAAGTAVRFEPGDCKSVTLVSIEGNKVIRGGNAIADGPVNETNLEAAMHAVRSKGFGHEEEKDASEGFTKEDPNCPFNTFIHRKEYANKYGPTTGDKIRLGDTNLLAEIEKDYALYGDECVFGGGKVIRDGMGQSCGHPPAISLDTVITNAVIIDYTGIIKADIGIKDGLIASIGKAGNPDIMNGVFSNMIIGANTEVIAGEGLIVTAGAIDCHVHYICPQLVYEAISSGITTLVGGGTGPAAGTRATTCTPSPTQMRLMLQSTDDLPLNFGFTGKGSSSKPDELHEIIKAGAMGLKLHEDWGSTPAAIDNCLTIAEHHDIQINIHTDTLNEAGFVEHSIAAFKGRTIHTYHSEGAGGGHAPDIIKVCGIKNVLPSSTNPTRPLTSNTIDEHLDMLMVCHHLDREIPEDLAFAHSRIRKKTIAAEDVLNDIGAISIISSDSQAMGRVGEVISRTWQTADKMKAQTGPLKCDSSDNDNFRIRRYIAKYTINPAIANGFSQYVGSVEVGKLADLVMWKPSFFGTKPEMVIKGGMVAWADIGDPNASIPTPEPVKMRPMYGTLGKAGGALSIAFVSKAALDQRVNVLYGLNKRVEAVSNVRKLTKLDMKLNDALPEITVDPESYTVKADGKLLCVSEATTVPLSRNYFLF
In short: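 Jack bean urease with buffer (100 mM urea, 0.01 M K2HPO4, 1 mM EDTA, 0.01 M LiCl, pH 8.2) and compound, 15 min at room temperature. Ammonia read by indophenol method (phenol/nitroprusside plus NaOH/NaOCl), A625 after 20 min. % inhibition = 100 − (OD test/OD control)×100. Thiourea as standard; triplicates.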

[2] = system: Yersinia pseudotuberculosis; assay: Antimicrobial activity against Yersinia pseudotuberculosis ATCC 911 after 18 to 24 hrs by double microdilution method; assay type: functional
In short: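 Double broth microdilution MIC (µg/mL). Mueller-Hinton broth pH 7.3; plates incubated 18–24 h at 35 °C. Compounds dissolved in […] as 20.000 µg/mL stock. Ampicillin as reference antibacterial; DMSO diluted 1:10 as solvent control.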

Bacillus cereus = assay: Antimicrobial activity against Bacillus cereus 702 Roma after 18 to 24 hrs by double microdilution method; assay type: functional
In short: (§1)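 Twofold broth microdilution in Mueller-Hinton broth, pH 7.3. Compounds come from 20.000 µg/mL stocks in hexane. […] Ampicillin serves as reference drug and DMSO diluted 1:10 as solvent control.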

Staphylococcus aureus = assay: Antimicrobial activity against Staphylococcus aureus ATCC 25923 after 18 to 24 hrs by double microdilution method; assay type: functional; in short: as §1
Enterococcus faecalis = assay: Antimicrobial activity against Enterococcus faecalis ATCC 29212 after 18 to 24 hrs by double microdilution method; assay type: functional; in short: as §1
[3] = system: Mycolicibacterium smegmatis; assay: Antimicrobial activity against Mycobacterium smegmatis ATCC 607 after 48 to 72 hrs by double microdilution method; assay type: functional
Candida albicans = assay: Antimicrobial activity against Candida albicans ATCC 60193 after 18 to 24 hrs by double microdilution method; assay type: functional
Saccharomyces cerevisiae = assay: Antimicrobial activity against Saccharomyces cerevisiae RSKK 251 after 18 to 24 hrs by double microdilution method; assay type: functional
Pseudomonas aeruginosa = assay: Antimicrobial activity against Pseudomonas aeruginosa ATCC 43288 after 18 to 24 hrs by double microdilution method; assay type: functional; in short: as §1

Sequence of Urease (P07374 whole entry): as the sequence (P07374 whole entry, looked up) above

Row | SMILES | IC50 (Urease) [µM] | inhibition [1] [%] | MIC [2] | MIC (Bacillus cereus) | MIC (Staphylococcus aureus) | MIC (Enterococcus faecalis) | MIC [3] | MIC (Candida albicans) | MIC (Saccharomyces cerevisiae) | MIC (Pseudomonas aeruginosa)
1 | CCn1cc(C(=O)O)c(=O)c2cc(F)c(N3CCN(C(=O)CSc4nnc(CN5CCN(c6ccccc6OC)CC5)n4-c4ccccc4)CC3)cc21 | 27.7 | 86.2 | – | – | – | – | – | – | – | –
2 | CCn1cc(C(=O)O)c(=O)c2cc(F)c(N3CCN(c4ccc(NC(=S)NCc5ccccc5)cc4F)CC3)cc21 | – | – | < 1.9 µg/mL | < 1.9 µg/mL | < 1.9 µg/mL | < 1.9 µg/mL | 0.97 µg/mL (≈ 1.68 µM) | inactive | inactive | 31.5 µg/mL (≈ 54.5 µM)
3 | CN[C@@H]1[C@H](O[C@H]2[C@H](O[C@H]3[C@H](O)[C@@H](O)[C@H](N=C(N)N)[C@@H](O)[C@@H]3N=C(N)N)O[C@@H](C)[C@]2(O)C=O)O[C@@H](CO)[C@H](O)[C@H]1O [STREPTOMYCIN] | – | – | – | – | – | – | 4 µg/mL (≈ 6.88 µM) | – | – | –
4 | CCn1cc(C(=O)O)c(=O)c2cc(F)c(N3CCN(c4ccc(/N=c5\sc(-c6ccc(Cl)cc6)cn5Cc5ccccc5)cc4F)CC3)cc21 | – | – | inactive | inactive | inactive | 250 µg/mL (≈ 351 µM) | inactive | 250 µg/mL (≈ 351 µM) | 250 µg/mL (≈ 351 µM) | inactive
5 | CCN1CC(=O)S/C1=N\c1ccc(N2CCN(c3cc4c(cc3F)c(=O)c(C(=O)O)cn4CC)CC2)c(F)c1 | – | – | inactive | 250 µg/mL (≈ 450 µM) | 250 µg/mL (≈ 450 µM) | 250 µg/mL (≈ 450 µM) | inactive | 250 µg/mL (≈ 450 µM) | 250 µg/mL (≈ 450 µM) | inactive
6 | CCn1cc(C(=O)O)c(=O)c2cc(F)c(N3CCN(c4ccc(NC(=O)NCc5ccccc5)cc4F)CC3)cc21 | – | – | inactive | 500 µg/mL (≈ 890 µM) | 500 µg/mL (≈ 890 µM) | 500 µg/mL (≈ 890 µM) | inactive | 500 µg/mL (≈ 890 µM) | 250 µg/mL (≈ 445 µM) | inactive
7 | CCn1cc(C(=O)O)c(=O)c2cc(F)c(N3CCN(C(=O)CCl)CC3)cc21 | – | – | 1.7 µg/mL (≈ 4.29 µM) | 0.21 µg/mL (≈ 0.531 µM) | 0.21 µg/mL (≈ 0.531 µM) | 0.21 µg/mL (≈ 0.531 µM) | 0.42 µg/mL (≈ 1.06 µM) | inactive | inactive | 15.6 µg/mL (≈ 39.4 µM)
8 | COc1ccccc1N1CCN(CC(=O)N/N=C\c2ccccc2O)CC1 | – | – | 31.3 µg/mL (≈ 85 µM) | 31.3 µg/mL (≈ 85 µM) | 31.3 µg/mL (≈ 85 µM) | 15.6 µg/mL (≈ 42.3 µM) | 31.3 µg/mL (≈ 85 µM) | 250 µg/mL (≈ 679 µM) | 62.5 µg/mL (≈ 170 µM) | 62.5 µg/mL (≈ 170 µM)
9 | CCNC(=S)Nc1ccc(N2CCN(c3cc4c(cc3F)c(=O)c(C(=O)O)cn4CC)CC2)c(F)c1 | – | – | inactive | inactive | inactive | inactive | inactive | 250 µg/mL (≈ 485 µM) | 250 µg/mL (≈ 485 µM) | inactive
10 | COc1ccc(/C=N\NC(=O)CN2CCN(c3ccccc3OC)CC2)cc1O | – | – | 31.3 µg/mL (≈ 78.6 µM) | 31.3 µg/mL (≈ 78.6 µM) | 31.3 µg/mL (≈ 78.6 µM) | 15.6 µg/mL (≈ 39.2 µM) | 31.3 µg/mL (≈ 78.6 µM) | 62.5 µg/mL (≈ 157 µM) | 31.3 µg/mL (≈ 78.6 µM) | 31.3 µg/mL (≈ 78.6 µM)
11 | NC(N)=S [THIOUREA] | 678 | – | – | – | – | – | – | – | – | –
12 | CCn1cc(C(=O)O)c(=O)c2cc(F)c(N3CCN(c4ccc([N+](=O)[O-])cc4F)CC3)cc21 | – | – | 31.5 µg/mL (≈ 68.7 µM) | inactive | inactive | inactive | inactive | inactive | inactive | inactive
13 | CCn1cc(C(=O)O)c(=O)c2cc(F)c(N3CCN(c4ccc(/N=C5\SC(=O)CN5Cc5ccccc5)cc4F)CC3)cc21 | – | – | 62.5 µg/mL (≈ 101 µM) | 125 µg/mL (≈ 202 µM) | 125 µg/mL (≈ 202 µM) | 125 µg/mL (≈ 202 µM) | 62.5 µg/mL (≈ 101 µM) | 250 µg/mL (≈ 405 µM) | 250 µg/mL (≈ 405 µM) | inactive
14 | CCn1cc(-c2ccc(Cl)cc2)s/c1=N\c1ccc(N2CCN(c3cc4c(cc3F)c(=O)c(C(=O)O)cn4CC)CC2)c(F)c1 | – | – | inactive | 1000 µg/mL (≈ 1540 µM) | inactive | inactive | inactive | inactive | inactive | inactive
15 | CCn1cc(C(=O)O)c(=O)c2cc(F)c(N3CCN(c4ccc(NC(=S)NCCCN5CCOCC5)cc4F)CC3)cc21 | – | – | 62.5 µg/mL (≈ 102 µM) | 125 µg/mL (≈ 203 µM) | 15.6 µg/mL (≈ 25.4 µM) | 31.2 µg/mL (≈ 50.8 µM) | inactive | inactive | inactive | 500 µg/mL (≈ 813 µM)
16 | CCn1cc(C(=O)O)c(=O)c2cc(F)c(N3CCN(c4ccc(N)cc4F)CC3)cc21 | – | – | < 1.9 µg/mL | < 1.9 µg/mL | < 1.9 µg/mL | < 1.9 µg/mL | 1.95 µg/mL (≈ 4.55 µM) | inactive | inactive | 7.81 µg/mL (≈ 18.2 µM)
17 | CC1(C)S[C@@H]2[C@H](NC(=O)[C@H](N)c3ccccc3)C(=O)N2[C@H]1C(=O)O [AMPICILLIN] | – | – | 18 µg/mL (≈ 51.5 µM) | 15 µg/mL (≈ 42.9 µM) | 35 µg/mL (≈ 100 µM) | 10 µg/mL (≈ 28.6 µM) | – | – | – | > 128 µg/mL
18 | OC(Cn1cncn1)(Cn1cncn1)c1ccc(F)cc1F [FLUCONAZOLE] | – | – | – | – | – | – | – | < 8 µg/mL | < 8 µg/mL | –
